# In ChEMBL document CHEMBL4118021, “Studies of TAK1-centered polypharmacology with novel covalent TAK1 inhibitors” (Bioorg Med Chem, 2017):
# Calls of active or inactive are those of the source. The rule behind the calls is not given here.
# Assays:
# [1] = tested on: NCI-H23; test: Antiproliferative activity against human NCI-H23 cells harboring KRAS G12C mutant after 72 hrs by CellTiter-Glo assay; format: functional, cell-based
# How it was run: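 NCI-H23 or NCI-H358 cells seeded at 2000 cells/well and grown 48 h before drug. Varying doses were added and cells incubated 72 h. Viability was read as CellTiter-Glo luminescence, and growth-inhibition IC50 was calculated from dose-response curves.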
# [2] = target: Inhibitor of nuclear factor kappa-B kinase subunit alpha (Homo sapiens) (UniProt O15111); test: Inhibition of IKKa in human SKCO1 cells at 1 uM after 4 hrs using biotin labeled DLKPENIVLQDVGGK probe by mass-spectrometric analysis relative to control; format: cell-based
# [3] = target: T1, Dual specificity mitogen-activated protein kinase kinase 4 (Homo sapiens) (UniProt P45985); test: Inhibition of MAP2K4 in human SKCO1 cells at 1 uM after 4 hrs using biotin labeled DIKPSNILLDR probe by mass-spectrometric analysis relative to control; format: cell-based
# T1 sequence (whole entry): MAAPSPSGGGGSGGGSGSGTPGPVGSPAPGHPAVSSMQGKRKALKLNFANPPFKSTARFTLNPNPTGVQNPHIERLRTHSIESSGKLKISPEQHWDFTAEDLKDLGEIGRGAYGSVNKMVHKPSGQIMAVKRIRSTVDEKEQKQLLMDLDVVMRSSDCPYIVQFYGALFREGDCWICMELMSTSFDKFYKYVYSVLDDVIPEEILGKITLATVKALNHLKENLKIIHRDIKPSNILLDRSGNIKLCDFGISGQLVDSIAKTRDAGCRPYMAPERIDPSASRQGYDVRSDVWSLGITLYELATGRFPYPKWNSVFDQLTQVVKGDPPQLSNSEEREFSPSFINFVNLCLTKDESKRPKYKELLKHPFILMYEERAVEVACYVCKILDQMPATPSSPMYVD
# [4] = target: Serine/threonine-protein kinase ATR (Homo sapiens) (UniProt Q13535); test: Inhibition of ATR in human SKCO1 cells at 1 uM after 4 hrs using biotin labeled FYIMMCKPK probe by mass-spectrometric analysis relative to control; format: cell-based
# [5] = target: T2, Dual specificity mitogen-activated protein kinase kinase 5 (Homo sapiens) (UniProt Q13163); test: Inhibition of MAP2K5 in human SKCO1 cells at 1 uM after 4 hrs using biotin labeled DVKPSNMLVNTR probe by mass-spectrometric analysis relative to control; format: cell-based
# T2 sequence (whole entry): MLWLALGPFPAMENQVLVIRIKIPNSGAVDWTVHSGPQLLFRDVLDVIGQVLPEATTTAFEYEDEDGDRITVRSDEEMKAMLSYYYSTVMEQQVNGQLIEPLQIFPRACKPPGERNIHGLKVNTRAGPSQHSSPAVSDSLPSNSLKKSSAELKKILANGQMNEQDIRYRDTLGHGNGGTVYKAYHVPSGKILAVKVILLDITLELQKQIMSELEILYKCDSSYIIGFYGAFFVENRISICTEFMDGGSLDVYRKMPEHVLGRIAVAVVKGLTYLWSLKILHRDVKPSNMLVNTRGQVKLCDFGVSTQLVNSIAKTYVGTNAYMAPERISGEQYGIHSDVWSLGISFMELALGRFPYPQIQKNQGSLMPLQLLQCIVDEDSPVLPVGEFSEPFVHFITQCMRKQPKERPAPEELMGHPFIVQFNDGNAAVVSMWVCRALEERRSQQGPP
# [6] = target: Serine/threonine-protein kinase/endoribonuclease IRE2 (Homo sapiens) (UniProt Q76MJ5); test: Inhibition of IRE2 in human SKCO1 cells at 1 uM after 4 hrs using biotin labeled DLKPGNILITGPDSQGLGR probe by mass-spectrometric analysis relative to control; format: cell-based
# [7] = target: Mitogen-activated protein kinase 14 (Homo sapiens) (UniProt Q16539); test: Inhibition of p38a in human SKCO1 cells at 1 uM after 4 hrs using biotin labeled DLKPSNLAVNEDCELK probe by mass-spectrometric analysis relative to control; format: cell-based
# How it was run: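 Live SK-CO-1 cells exposed to compound at 1 μM or DMSO for 4 h (KiNativ). Lysates then labeled with lysine-reactive ATP/ADP-biotin probe, and probe-labeled kinase peptides quantified by mass spectrometry. Percent inhibition of probe-dependent recovery calculated relative to DMSO-treated cells.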
# [8] = target: Ephrin type-B receptor 2 (Homo sapiens) (UniProt P29323); test: Inhibition of EphB2 in human SKCO1 cells at 1 uM after 4 hrs using biotin labeled FLEDDTSDPTYTSALGGKIPIR probe by mass-spectrometric analysis relative to control; format: cell-based
# [9] = target: Serine/threonine-protein kinase Nek6 (Homo sapiens) (UniProt Q9HC98); test: Inhibition of NEK6 in human SKCO1 cells at 1 uM after 4 hrs using biotin labeled DIKPANVFITATGVVK probe by mass-spectrometric analysis relative to control; format: cell-based
# [10] = target: Ribosomal protein S6 kinase alpha-1 (Homo sapiens) (UniProt Q15418); test: Inhibition of RSK1 domain2 in human SKCO1 cells at 1 uM after 4 hrs using biotin labeled DLKPSNILYVDESGNPECLR probe by mass-spectrometric analysis relative to control; format: cell-based
# [11] = target: Tyrosine-protein kinase Fyn (Homo sapiens) (UniProt P06241); test: Inhibition of FYN in human SKCO1 cells at 1 uM after 4 hrs using biotin labeled QGAKFPIKWTAPEAALYGR probe by mass-spectrometric analysis relative to control; format: cell-based
# [12] = target: Serine/threonine-protein kinase greatwall (Homo sapiens) (UniProt Q96GX5); test: Inhibition of MASTL in human SKCO1 cells at 1 uM after 4 hrs using biotin labeled LYAVKVVK probe by mass-spectrometric analysis relative to control; format: cell-based
# [13] = target: Mitogen-activated protein kinase 7 (Homo sapiens) (UniProt Q13164); test: Inhibition of Erk5 in human SKCO1 cells at 1 uM after 4 hrs using biotin labeled DLKPSNLLVNENCELK probe by mass-spectrometric analysis relative to control; format: cell-based
# [14] = target: Dual specificity mitogen-activated protein kinase kinase 1 (Homo sapiens) (UniProt Q02750); test: Inhibition of MAP2K1 in human SKCO1 cells at 1 uM after 4 hrs using biotin labeled DVKPSNILVNSR probe by mass-spectrometric analysis relative to control; format: cell-based
# How it was run: (§1)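 Live SK-CO-1 cells treated 4 h at 1 μM (DMSO control); cells lysed and lysates labeled with lysine-reactive ATP/ADP-biotin probe (KiNativ); probe-labeled kinase peptides quantified by mass spectrometry; inhibition expressed as percent reduction in probe-dependent recovery versus DMSO-treated cells.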
# [15] = target: Cyclin-dependent kinase 6 (Homo sapiens) (UniProt Q00534); test: Inhibition of CDK6 in human SKCO1 cells at 1 uM after 4 hrs using biotin labeled DLKPQNILVTSSGQIK probe by mass-spectrometric analysis relative to control; format: cell-based
# [16] = tested on: BaF3; test: Antiproliferative activity against mouse BA/F3 cells harboring KRAS G12D mutant after 72 hrs in presence of IL-3 by CellTiter-Glo assay; format: functional, cell-based; conditions: BaF3, 72 h
# [17] = target: Dual specificity mitogen-activated protein kinase kinase 2 (Homo sapiens) (UniProt P36507); test: Inhibition of MAP2K2 in human SKCO1 cells at 1 uM after 4 hrs using biotin labeled DVKPSNILVNSR probe by mass-spectrometric analysis relative to control; format: cell-based; how it was run: as §1
# [18] = Antiproliferative activity against human SW156 cells harboring wild type KRAS after 72 hrs by CellTiter-Glo assay; format: functional, cell-based
# Ephrin type-B receptor 2 (Homo sapiens), sequence (P29323 whole entry): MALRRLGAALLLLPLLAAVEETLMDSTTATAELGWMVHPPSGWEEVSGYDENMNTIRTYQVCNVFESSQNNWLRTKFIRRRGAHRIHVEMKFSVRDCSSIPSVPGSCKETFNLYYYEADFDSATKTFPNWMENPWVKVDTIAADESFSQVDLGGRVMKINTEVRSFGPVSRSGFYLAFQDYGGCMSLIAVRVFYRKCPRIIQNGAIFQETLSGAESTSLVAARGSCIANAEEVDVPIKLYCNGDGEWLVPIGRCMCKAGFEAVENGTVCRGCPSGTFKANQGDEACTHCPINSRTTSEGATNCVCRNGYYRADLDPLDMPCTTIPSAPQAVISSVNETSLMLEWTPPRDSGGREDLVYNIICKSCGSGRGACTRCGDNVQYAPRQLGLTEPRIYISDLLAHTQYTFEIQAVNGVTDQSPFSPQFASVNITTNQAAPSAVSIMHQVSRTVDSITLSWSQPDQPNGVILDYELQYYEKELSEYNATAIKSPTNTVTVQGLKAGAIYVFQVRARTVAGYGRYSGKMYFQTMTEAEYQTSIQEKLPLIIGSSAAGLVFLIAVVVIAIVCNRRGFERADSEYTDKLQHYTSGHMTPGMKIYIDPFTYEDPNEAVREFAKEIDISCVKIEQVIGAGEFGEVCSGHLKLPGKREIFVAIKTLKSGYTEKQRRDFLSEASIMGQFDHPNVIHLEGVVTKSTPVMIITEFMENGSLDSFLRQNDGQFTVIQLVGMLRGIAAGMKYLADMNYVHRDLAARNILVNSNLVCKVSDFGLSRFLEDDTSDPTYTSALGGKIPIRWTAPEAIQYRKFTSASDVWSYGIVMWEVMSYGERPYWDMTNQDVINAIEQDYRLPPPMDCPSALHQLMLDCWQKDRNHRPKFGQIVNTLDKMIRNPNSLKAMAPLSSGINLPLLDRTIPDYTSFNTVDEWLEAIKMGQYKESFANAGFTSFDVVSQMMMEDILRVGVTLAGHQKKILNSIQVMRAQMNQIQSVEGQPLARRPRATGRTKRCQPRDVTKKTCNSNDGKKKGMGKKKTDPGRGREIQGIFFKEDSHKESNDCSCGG
# Serine/threonine-protein kinase ATR (Homo sapiens), sequence (Q13535 whole entry, looked up): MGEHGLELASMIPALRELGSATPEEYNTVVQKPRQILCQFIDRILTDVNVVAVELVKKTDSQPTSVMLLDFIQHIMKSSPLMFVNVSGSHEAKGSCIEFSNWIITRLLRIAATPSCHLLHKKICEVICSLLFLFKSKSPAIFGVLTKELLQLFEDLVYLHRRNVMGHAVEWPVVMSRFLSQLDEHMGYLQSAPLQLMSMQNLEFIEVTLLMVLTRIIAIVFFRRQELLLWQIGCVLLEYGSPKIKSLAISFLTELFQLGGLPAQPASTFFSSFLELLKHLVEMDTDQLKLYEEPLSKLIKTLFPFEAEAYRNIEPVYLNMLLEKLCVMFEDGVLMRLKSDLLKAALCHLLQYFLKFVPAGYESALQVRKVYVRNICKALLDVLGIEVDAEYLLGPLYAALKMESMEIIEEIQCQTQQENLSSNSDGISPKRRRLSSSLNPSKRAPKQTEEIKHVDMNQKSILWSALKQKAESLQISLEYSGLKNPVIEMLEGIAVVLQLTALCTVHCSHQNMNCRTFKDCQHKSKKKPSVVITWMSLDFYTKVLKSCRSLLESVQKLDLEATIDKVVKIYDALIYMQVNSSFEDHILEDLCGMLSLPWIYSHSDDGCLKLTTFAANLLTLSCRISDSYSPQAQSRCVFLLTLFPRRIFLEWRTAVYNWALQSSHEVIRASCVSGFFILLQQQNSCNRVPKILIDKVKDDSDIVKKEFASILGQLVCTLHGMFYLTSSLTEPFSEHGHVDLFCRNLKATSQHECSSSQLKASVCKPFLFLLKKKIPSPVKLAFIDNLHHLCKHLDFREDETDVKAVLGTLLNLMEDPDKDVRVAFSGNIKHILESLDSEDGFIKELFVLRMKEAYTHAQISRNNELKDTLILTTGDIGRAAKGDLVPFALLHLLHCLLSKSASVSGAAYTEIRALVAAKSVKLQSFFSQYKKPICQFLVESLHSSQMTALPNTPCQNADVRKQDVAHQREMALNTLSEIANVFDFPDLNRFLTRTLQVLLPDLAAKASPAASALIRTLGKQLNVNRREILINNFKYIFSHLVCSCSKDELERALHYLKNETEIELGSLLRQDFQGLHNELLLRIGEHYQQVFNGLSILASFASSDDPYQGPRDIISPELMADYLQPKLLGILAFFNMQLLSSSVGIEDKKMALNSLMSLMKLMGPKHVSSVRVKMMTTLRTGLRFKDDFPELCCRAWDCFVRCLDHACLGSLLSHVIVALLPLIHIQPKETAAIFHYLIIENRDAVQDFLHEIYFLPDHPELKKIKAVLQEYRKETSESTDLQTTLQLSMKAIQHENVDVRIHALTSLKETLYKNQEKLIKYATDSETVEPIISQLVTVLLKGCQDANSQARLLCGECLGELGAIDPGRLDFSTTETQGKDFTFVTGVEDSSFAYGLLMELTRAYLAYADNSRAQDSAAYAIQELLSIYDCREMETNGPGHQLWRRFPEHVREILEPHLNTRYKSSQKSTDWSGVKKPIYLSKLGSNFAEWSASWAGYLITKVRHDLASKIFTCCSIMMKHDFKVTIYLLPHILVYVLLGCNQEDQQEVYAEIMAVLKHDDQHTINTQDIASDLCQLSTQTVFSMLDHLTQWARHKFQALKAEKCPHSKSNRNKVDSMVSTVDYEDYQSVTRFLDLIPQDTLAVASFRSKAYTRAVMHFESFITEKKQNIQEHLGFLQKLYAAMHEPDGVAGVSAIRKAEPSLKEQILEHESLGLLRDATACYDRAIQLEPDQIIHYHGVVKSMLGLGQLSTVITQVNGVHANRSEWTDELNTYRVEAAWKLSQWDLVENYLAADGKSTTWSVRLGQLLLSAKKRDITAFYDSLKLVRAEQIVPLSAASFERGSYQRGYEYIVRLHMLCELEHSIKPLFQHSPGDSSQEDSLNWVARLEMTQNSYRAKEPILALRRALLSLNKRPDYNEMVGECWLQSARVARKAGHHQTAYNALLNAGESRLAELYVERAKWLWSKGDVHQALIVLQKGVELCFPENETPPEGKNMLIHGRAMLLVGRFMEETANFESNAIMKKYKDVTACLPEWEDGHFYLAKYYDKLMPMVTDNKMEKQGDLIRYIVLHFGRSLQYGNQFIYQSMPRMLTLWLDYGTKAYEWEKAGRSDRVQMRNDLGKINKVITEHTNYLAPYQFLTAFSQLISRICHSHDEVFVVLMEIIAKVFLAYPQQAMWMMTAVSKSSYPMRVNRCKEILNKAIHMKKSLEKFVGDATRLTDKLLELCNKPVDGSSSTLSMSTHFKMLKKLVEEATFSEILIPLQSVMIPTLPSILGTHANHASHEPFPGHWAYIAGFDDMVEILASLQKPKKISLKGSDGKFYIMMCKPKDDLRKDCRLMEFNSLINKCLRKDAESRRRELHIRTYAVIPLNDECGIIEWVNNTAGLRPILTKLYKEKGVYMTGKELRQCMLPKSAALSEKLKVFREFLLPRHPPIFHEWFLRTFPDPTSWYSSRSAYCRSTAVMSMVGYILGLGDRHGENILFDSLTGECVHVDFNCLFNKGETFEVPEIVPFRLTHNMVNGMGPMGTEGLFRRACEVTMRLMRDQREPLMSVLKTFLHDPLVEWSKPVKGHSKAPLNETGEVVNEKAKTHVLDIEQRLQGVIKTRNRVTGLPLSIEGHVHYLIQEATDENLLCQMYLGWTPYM
# Serine/threonine-protein kinase/endoribonuclease IRE2 (Homo sapiens), sequence (Q76MJ5 35-926 limits assumed): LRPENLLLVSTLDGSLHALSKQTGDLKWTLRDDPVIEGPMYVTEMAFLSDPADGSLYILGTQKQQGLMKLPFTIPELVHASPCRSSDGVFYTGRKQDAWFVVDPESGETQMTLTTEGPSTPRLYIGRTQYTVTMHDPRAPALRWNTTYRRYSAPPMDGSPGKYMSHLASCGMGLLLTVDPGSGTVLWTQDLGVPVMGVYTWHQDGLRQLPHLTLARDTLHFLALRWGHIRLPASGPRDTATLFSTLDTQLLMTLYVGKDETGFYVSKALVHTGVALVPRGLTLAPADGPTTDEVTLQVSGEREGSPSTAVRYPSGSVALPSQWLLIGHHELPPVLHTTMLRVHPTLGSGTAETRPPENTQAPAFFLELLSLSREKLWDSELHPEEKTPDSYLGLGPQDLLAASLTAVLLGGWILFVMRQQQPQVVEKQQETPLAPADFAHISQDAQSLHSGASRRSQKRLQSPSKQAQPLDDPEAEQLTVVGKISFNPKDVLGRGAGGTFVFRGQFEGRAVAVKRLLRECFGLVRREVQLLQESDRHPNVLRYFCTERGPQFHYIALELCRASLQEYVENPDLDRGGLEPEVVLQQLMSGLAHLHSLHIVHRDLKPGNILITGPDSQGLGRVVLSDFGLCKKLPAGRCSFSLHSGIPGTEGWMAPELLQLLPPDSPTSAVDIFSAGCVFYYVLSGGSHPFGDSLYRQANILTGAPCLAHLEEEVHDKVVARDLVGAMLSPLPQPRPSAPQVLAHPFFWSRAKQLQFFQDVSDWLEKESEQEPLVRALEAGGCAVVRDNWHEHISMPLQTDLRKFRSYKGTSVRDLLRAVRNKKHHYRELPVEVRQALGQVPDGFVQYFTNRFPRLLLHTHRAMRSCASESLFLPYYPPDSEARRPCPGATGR
# Cyclin-dependent kinase 6 (Homo sapiens), sequence (Q00534 whole entry): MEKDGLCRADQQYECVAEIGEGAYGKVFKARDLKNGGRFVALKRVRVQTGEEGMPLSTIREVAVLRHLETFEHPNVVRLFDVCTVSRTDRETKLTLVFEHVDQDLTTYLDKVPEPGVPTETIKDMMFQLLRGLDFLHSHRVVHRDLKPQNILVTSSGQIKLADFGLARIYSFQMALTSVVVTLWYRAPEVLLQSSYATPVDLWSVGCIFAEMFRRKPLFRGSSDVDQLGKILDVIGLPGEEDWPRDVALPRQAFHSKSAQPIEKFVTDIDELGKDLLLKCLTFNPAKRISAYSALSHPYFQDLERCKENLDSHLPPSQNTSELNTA
Structure (SMILES),Activity [1],inhibition [2] [%],inhibition [3] [%],inhibition [4] [%],inhibition [5] [%],inhibition [6] [%],inhibition [7] [%],inhibition [8] [%],"IC50 ([1]; NCI-H23, 72 h) [nM]",inhibition [9] [%],inhibition [10] [%],inhibition [11] [%],inhibition [12] [%],inhibition [13] [%],inhibition [14] [%],inhibition [15] [%],IC50 [16] [nM],inhibition [17] [%],IC50 [18] [nM]
C=CC(=O)Nc1ccccc1Nc1nc(Nc2ccc(N3CCN(C)CC3)cc2)ncc1Cl,Active,4.9,24.9,-8.1,38.1,6.9,-7.7,–,–,–,–,–,–,–,–,–,–,–,–
COc1cc(O)c2c(c1)/C=C/C[C@H](O)[C@H](O)C(=O)/C=C\C[C@H](C)OC2=O,–,–,26.2,2,86.8,21.4,–,24.2,1000,4.9,6.4,8.5,51.7,12.4,95,68.8,12,95,2020
C=CC(=O)Nc1ccccc1Oc1nc(Nc2cnn(CCOC)c2)ncc1Cl,–,8.1,–,–,–,–,-3.3,13.7,–,-0.4,12.8,-0.9,41.3,11.6,7.9,54.5,302,7.9,3020
